# Source: PubChem
# Most compounds without a hit are left out; they make up all but 1.8% or so of the library.
# M4 ag = human M4 muscarinic receptor agonists, primary screen, CHO-K1 cells, Fluo-8 calcium fluorescence. CHO-K1 hM4/Gqi5; vehicle 0%, full acetylcholine response 100%. Muscarinic acetylcholine receptor M4 (Homo sapiens), P08173. activation, % at 3 µM. actives 0.14% (n = 360,000);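 active means activation above the run mean over all test wells plus 3 SD, cut at about 32% in these data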;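 further: peak over basal fluorescence ratio per well then scaled between controls; 0% = DMSO wells and 100% = acetylcholine at EC100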
# Target sequence (P08173 whole entry, looked up): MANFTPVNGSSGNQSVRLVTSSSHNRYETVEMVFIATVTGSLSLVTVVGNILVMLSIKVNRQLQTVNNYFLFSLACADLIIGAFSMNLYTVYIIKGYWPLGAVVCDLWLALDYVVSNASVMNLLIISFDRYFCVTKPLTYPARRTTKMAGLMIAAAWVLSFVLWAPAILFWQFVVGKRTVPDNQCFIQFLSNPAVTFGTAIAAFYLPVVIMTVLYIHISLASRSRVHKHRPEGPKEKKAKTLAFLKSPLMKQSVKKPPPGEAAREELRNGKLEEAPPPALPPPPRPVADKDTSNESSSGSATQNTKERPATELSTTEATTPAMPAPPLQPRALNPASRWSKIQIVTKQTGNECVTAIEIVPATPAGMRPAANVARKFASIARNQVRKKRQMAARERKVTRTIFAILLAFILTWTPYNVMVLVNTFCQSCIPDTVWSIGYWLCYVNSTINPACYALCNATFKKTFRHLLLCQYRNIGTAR
# M5 antag = human M5 muscarinic receptor antagonists, primary screen, CHO cells, Fluo-8 calcium fluorescence | Muscarinic acetylcholine receptor M5 (Homo sapiens), P08912 | CHO-hM5 cells, ACh EC80 | inhibition, % at 3 µM | actives 0.59% (n = 360,000);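 active means inhibition above a per-plate cutoff, the mean of that plate's test compounds plus 3 SD, cut at about 27% in these data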;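 further: 0% = acetylcholine EC80 with DMSO and 100% = DMSO without agonist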
# CHRM5 agonist = human M5 muscarinic receptor agonists, primary screen, CHO-K1 cells, Fluo-8 calcium fluorescence | Muscarinic acetylcholine receptor M5 (Homo sapiens), P08912 | CHO-K1 hM5 cells; 0% DMSO wells, 100% maximal acetylcholine response | activation, % at 3 µM | actives 0.19% (n = 360,000) | AID 624037, 2012;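 active means activation above the run's mean over test compounds plus 3 SD, cut at about 23% in these data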;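 further: signal is peak over basal fluorescence ratio across the kinetic read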
# M5 PAM = human M5 muscarinic receptor positive allosteric modulators, primary screen, CHO-K1 cells, Fluo-8 calcium fluorescence; activation, % at 3 µM; actives 0.3% (n = 360,000); CHO-K1 hM5, ACh EC20 PAM; 0% = ACh EC20, 100% = ACh EC100; Muscarinic acetylcholine receptor M5 (Homo sapiens), P08912;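 active means activation above the run cutoff, the mean activation of all test compounds plus 3 SD, cut at about 18% in these data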
#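 Assay system – human M5 receptor in CHO-K1 cells · Read-out – % activation, ACh-normalized · Technique – Fluo-8 calcium fluorescence · Dosing – single-point, 3 µM nominal · Incubation – Fluo-8 loading 80 min at 37 °C plus 30 min room temperature · Repeats – singlicate, one well per test compound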
# M4 PAM = human M4 muscarinic receptor positive allosteric modulators, primary screen, CHO-K1 cells, Fluo-8 calcium fluorescence | CHO-K1 hM4/Gqi5, ACh EC20; 0% = ACh EC20, 100% = maximal ACh | actives 0.4% (n = 360,000) | AID 624126, 2012 | activation, % at 3 µM;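 active means activation above its plate's cutoff, the mean activation of sample wells plus 3 SD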
# M4 antag = human M4 muscarinic receptor antagonists, primary screen, CHO cells, Fluo-8 calcium fluorescence; actives 0.73% (n = 360,000); Muscarinic acetylcholine receptor M4 (Homo sapiens), P08173; CHO-hM4 cells, ACh EC80; inhibition, % at 3 µM;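 active means inhibition above its plate's cutoff, the mean inhibition of sample wells plus 3 SD, cut at about 27% in these data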;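 further: 0% = acetylcholine EC80 with DMSO and 100% = DMSO without agonist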
# An asterisk follows results filed as active.
SMILES,M4 ag,M5 antag,CHRM5 agonist,M5 PAM,M4 PAM,M4 antag
CCCNS(=O)(=O)c1cc2c(cc1Br)CCN2C(=O)CC,1,4,1,23*,7,-14
O=C(O)c1cnn(-c2ccccc2)c1-c1ccccc1,0,-19,2,19*,4,-7
CCc1ccc(-c2nc(CN3CCC(C(=O)N4CCN(c5ccccc5)CC4)CC3)c(C)o2)cc1,41*,10,6,-16,-27,10
CCC1([N+](=O)[O-])COC(c2ccc(OC)cc2)OC1 (stereo not given),2,-1,1,3,3,-20
CCOc1cc(/C=C2/SC(=S)N(Cc3ccccc3)C2=O)ccc1O,26,26,42*,-1,-6,26
CCc1c(C)sc(NC(=O)C2CC2c2ccccc2)c1C(N)=O (stereo not given),1,3,-3,-1,5,27*
COc1ccc(C(=O)/C=C/C(=O)N(CC(=O)NC2CCCCC2)CC2CCCO2)c(O)c1 (stereo not given),6,14,17,7,-8,29*
CC1CN(C(=O)CSc2nnc(-c3ccccc3)o2)CC(C)O1 (stereo not given),1,-3,-2,22*,17,-10
COc1ccc(CNC(=O)Cn2cc(C(F)(F)F)ccc2=O)cc1OC,1,-6,0,5,4,-6
CCOc1ccccc1NC(=O)COC(=O)COc1cccc2c1OC(C)(C)C2,7,-3,1,-1,-4,-11
C[C@@H]1CN([C@H](C)CO)C(=O)CCCn2cc(nn2)CO[C@H]1CN(C)S(=O)(=O)c1cccs1,-1,5,1,-4,-10,4
Cc1nc2ccccc2n1CC(=O)c1ccccc1,2,-1,5,13,-2,-1
Cc1ccc(C(=O)N2CCN(c3ccc(NC(=S)NC(=O)Cc4ccccc4)cc3)CC2)cc1,4,29*,-1,-19,-9,13
O=C(Nc1ccccc1C(=O)O)c1ccc(Br)o1,-1,-6,2,-2,-5,-7
Cc1ccc(-n2nc(C)cc2NC(=O)CC#N)cc1,0,4,-1,3,-3,2
CC1(C)CC(=O)C=C(/C=C/c2ccccc2)C1,2,3,4,6,11,-16
N#Cc1ccc(-c2nc3ccc(Cl)cn3c2Cc2ccccc2C(F)(F)F)cc1,0,3,0,-2,-7,3
O=[N+]([O-])c1ccc(-n2nncc2-c2ccccc2)cc1,0,-9,-18,19*,-10,-8
O=C(c1ccco1)N1CCCC(c2nc3c(nnn3Cc3c(Cl)cccc3Cl)c(=O)[nH]2)C1 (stereo not given),0,-4,-2,4,-10,10
CSc1nc(N)nc(SCC(=O)c2ccccc2)c1C#N,9,-8,5,-10,-3,-5
O=C(COc1ccccc1)N[C@@H]1c2ccccc2CC[C@@H]1O,0,-11,1,0,-3,-2
CCOC(=O)[C@]12CCC=C1N(Cc1ccc3c(c1)OCO3)C(=O)[C@H](CC(=O)NCCC(C)C)C2,-1,4,-1,-6,9,-10
COc1ccc(N(CC(=O)NCc2ccc(Cl)cc2)S(=O)(=O)c2c(C)n[nH]c2C)cc1,4,30*,-5,-9,-2,-3
COc1cc(/C=C2\SC(=S)N(NS(=O)(=O)c3ccccc3)C2=O)ccc1O,10,13,12,-6,-8,3
COc1ccc(/C=C(/NC(=O)c2ccco2)C(=O)NCc2ccco2)cc1OC,-2,17,-3,-7,26*,-10
SMILES,M4 ag,M5 antag,CHRM5 agonist,M5 PAM,M4 PAM,M4 antag
CCCCNC(=O)CSc1nc2ccc(Nc3nc(N4CCOCC4)nc(N4CCOCC4)n3)cc2s1,5,12,3,-8,-14,-4
CS(=O)(=O)N(CC(=O)N1CCc2ccccc2C1)c1ccccc1Br,8,17,3,1,16*,22
CC1CCC2(CC1)NC(=O)N(CC(=O)NCc1ccc3c(c1)OCO3)C2=O (stereo not given),0,31*,-9,-14,-5,-4
CS(=O)(=O)c1ccc2nc(NC(=O)c3ccc(Cn4cc(Br)cn4)o3)sc2c1,14,28*,2,-11,-8,5
O=[N+]([O-])c1cnc(Sc2ccncn2)s1,17,19,1,-7,-7,32*
COC(=O)C(CC(=O)c1ccc(Cl)cc1)c1ccccc1 (stereo not given),10,2,2,-23,-4,2
Cc1ccc(NC(=O)c2snc3ccc(Cl)cc23)cc1C,2,31*,-7,-12,9,-3
NC(=O)c1nsc(C(=O)N(c2ccc3c(c2)OCO3)C(C(=O)NCC2CCCO2)c2ccc(F)cc2)c1N (stereo not given),15,22,1,19*,24*,20
CCCCCCCCCCOC(=O)Cn1c(COc2ccccc2)[n+](C)c2ccccc21,2,33*,-1,-16,-19,38*
CC(N)=Nc1ccc([N+](=O)[O-])cc1,0,-3,-1,1,0,-4
O=S1(=O)CC(O)C(Nc2ccccc2)C1 (stereo not given),0,-8,-6,42*,26*,-4
CCCn1cnnc1CNC(=O)[C@H]1O[C@@H](n2ccc(N)nc2=O)[C@H](O)[C@@H]1O,0,-9,1,2,2,1
Cc1cc(C(=O)N2CCCC(N3CCN(c4ccccc4C)CC3)C2)no1 (stereo not given),0,10,2,-2,1,-2
c1cc2cc(CNc3nc(NCC4CC4)nc4ccsc34)ccc2o1,10,16,3,-10,-6,5
Cc1cc(C)nc(/N=C(\N)Nc2ccc(CC(=O)OC(C)C)cc2)n1,113*,42*,31*,-35,-20,83*
C/C(=N\NC(=O)c1ccc2c(c1)OCO2)c1ccc(C(=O)O)s1,11,28*,0,-16,-8,8
CCOC(=O)c1c(NC(=S)NC(C)=O)sc(C)c1C,1,-6,-4,18*,32*,-8
O=C(Nc1cccc(Cl)c1)Nc1nc(-c2ccc(Cl)cc2)cs1,10,23,5,-15,0,24
CC(=O)c1ccc(NC(=O)Nc2ccc(Cl)cc2)cc1,28,24,10,-21,-14,6
CCN(CC(=O)Nc1c(F)cccc1F)C(=O)/C=C/c1ccc(C)cc1,1,-3,-1,2,3,-25
